Assay results collected from several papers.
Lines come from different studies, so protocols differ.
Matrix: plasma

`Cc1cc(S(=O)(=O)NC2CC(N3CCN(CC4CCN(c5cccc6c5n(C)c(=O)n6C5CCC(=O)NC5=O)CC4)CC3)C2)ccc1Nc1ncc(C(F)(F)F)c(N2CCC[C@](C)(O)C2)n1` (stereo partly drawn) gave a Vd of 10 L/kg (rat; intravenous, 2 mg/kg).
`CNC(=O)c1cc(Oc2ccc(NC(=O)Nc3ccc(Cl)c(C(F)(F)F)c3)cc2)ccn1` has a Vd/F of 112 L/kg (male Sprague-Dawley rat; oral, 100 mg/kg, single dose).
With `CC(=O)O[C@@H]1CC[C@@]2(C)[C@@H](CC[C@]3(C)[C@@H]2C(=O)C=C2[C@@H]4[C@@H](C)[C@H](C)CC[C@]4(C)CC[C@]23C)[C@@]1(C)C(=O)O` the Vd/F was 0.28 L/kg (female Wistar rat; oral, 1 mg/kg, single dose).
For `CNS(=O)(=O)c1ccc(Nc2ncc(C(F)(F)F)c(N3CCC[C@](C)(O)C3)n2)c(C)c1`, the Vd was 3 L/kg (rat; intravenous, 2 mg/kg).
`Cc1nc(Nc2ncc(C(=O)Nc3c(C)cccc3Cl)s2)cc(N2CC[C@@H](O)C2)n1` gave a Vd of 0.9 L/kg (male Sprague-Dawley rat; intravenous, 1 mg/kg).
`CCCc1nc2c(C)cc(-c3nc4ccccc4n3C)cc2n1Cc1ccc(-c2ccccc2C(=O)O)cc1` has a Vd/F of 46.1 L/kg (male Sprague-Dawley rat; oral, 8 mg/kg, single dose).
`C1=C/COCc2cc(ccc2OCCN2CCCC2)Nc2nccc(n2)-c2cccc(c2)COC/1` has a Vd/F of 192 L (male Sprague-Dawley rat; oral, 36 mg/kg).
For `Cc1cc(S(=O)(=O)NC2CC(N3CC[C@@H](OC4CN(c5cccc6c5n(C)c(=O)n6C5CCC(=O)NC5=O)C4)[C@H](F)C3)C2)ccc1Nc1ncc(C(F)(F)F)c(N2CCC[C@](C)(O)C2)n1` (stereo partly drawn), the Vd was 10 L/kg (rat; intravenous, 2 mg/kg).
For `C[C@H]1Oc2cc(cnc2N)-c2c(nn(C)c2C#N)CN(C)C(=O)c2ccc(F)cc21`, the Vd/F was 19 L/kg (male Sprague-Dawley rat; oral, 50 mg/kg, single dose).
